Assay results taken from ChEMBL document CHEMBL5058577, “EUbOPEN Chemogenomics Library 2 (Multiplex)” (2022).

Tested on: HEK-293T
Experiment: Multiplex assay against HEK293T
Type: toxicity, cell-based
Details: human
Procedure, shortened: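 Imaging took place on a CQ1 microscope at 37°C and 5% CO2 once compound had been added to live cells stained at seeding with Hoechst33342, BioTracker Green Microtubule Cytoskeleton Dye, MitoTracker Red and Annexin V Alexa Fluor 680. CellPathfinder machine-learning gating classed cells as Hoechst high-intensity objects or normal cells, classed normal cells as having healthy, pyknosed or fragmented nuclei, and classed pyknosed cells as mitotic or apoptotic. Tubulin, mitochondrial-mass and membrane-permeability phenotypes are per cents of the healthy-nucleus cells.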

[1] = 12 h, 1 µM, compound concentration 1 uM, replicate 1
[2] = 12 h, 1 µM, compound concentration 1 uM, replicate 2
[3] = 12 h, 10 µM, compound concentration 10 uM, replicate 1
[4] = 12 h, 10 µM, compound concentration 10 uM, replicate 2
[5] = 24 h, 1 µM, compound concentration 1 uM, replicate 1
[6] = 24 h, 1 µM, compound concentration 1 uM, replicate 2
[7] = 24 h, 10 µM, compound concentration 10 uM, replicate 1
[8] = 24 h, 10 µM, compound concentration 10 uM, replicate 2
[9] = 48 h, 1 µM, compound concentration 1 uM, replicate 1
[10] = 48 h, 1 µM, compound concentration 1 uM, replicate 2
[11] = 48 h, 10 µM, compound concentration 10 uM, replicate 1
[12] = 48 h, 10 µM, compound concentration 10 uM, replicate 2

## Cc1sc2c(c1C)C(c1ccc(Cl)cc1)=N[C@H](CC(=O)OC(C)(C)C)c1nnc(C)n1-2
[1]
  Population Apoptotic (%): 40%
  Population Fragmented Nuclei (%): 8%
  Population Healthy Nuclei (%): 80%
  Population Hoechst High Intensity Objects (%): 8%
  Population Membrane Permeable-Phenotype (%): 0%
  Population Mitochondria Different-Phenotype (%): 49%
  Population Mitotic Cells (%): 60%
  Population Normal (%): 91%
  Population Pyknosed Nuclei (%): 10%
  Population Tubulin-Different-Phenotype (%): 32%
  Total Cell Count: 478
[2]
  Population Apoptotic (%): 44%
  Population Fragmented Nuclei (%): 6%
  Population Healthy Nuclei (%): 76%
  Population Hoechst High Intensity Objects (%): 9%
  Population Mitochondria Different-Phenotype (%): 65%
  Population Mitotic Cells (%): 55%
  Population Normal (%): 90%
  Population Pyknosed Nuclei (%): 17%
  Population Tubulin-Different-Phenotype (%): 26%
  Total Cell Count: 333
[3]
  Population Apoptotic (%): 41%
  Population Fragmented Nuclei (%): 7%
  Population Healthy Nuclei (%): 76%
  Population Hoechst High Intensity Objects (%): 7%
  Population Membrane Permeable-Phenotype (%): 0%
  Population Mitochondria Different-Phenotype (%): 74%
  Population Mitotic Cells (%): 58%
  Population Normal (%): 92%
  Population Pyknosed Nuclei (%): 15%
  Population Tubulin-Different-Phenotype (%): 67%
  Total Cell Count: 395
[4]
  Population Apoptotic (%): 66%
  Population Fragmented Nuclei (%): 5%
  Population Healthy Nuclei (%): 72%
  Population Hoechst High Intensity Objects (%): 10%
  Population Mitochondria Different-Phenotype (%): 90%
  Population Mitotic Cells (%): 33%
  Population Normal (%): 89%
  Population Pyknosed Nuclei (%): 21%
  Population Tubulin-Different-Phenotype (%): 70%
  Total Cell Count: 303
[5]
  Population Apoptotic (%): 32%
  Population Fragmented Nuclei (%): 10%
  Population Healthy Nuclei (%): 76%
  Population Hoechst High Intensity Objects (%): 5%
  Population Membrane Permeable-Phenotype (%): 0%
  Population Mitochondria Different-Phenotype (%): 29%
  Population Mitotic Cells (%): 68%
  Population Normal (%): 94%
  Population Pyknosed Nuclei (%): 13%
  Population Tubulin-Different-Phenotype (%): 19%
  Total Cell Count: 609
[6]
  Population Healthy Nuclei (%): 82%
  Population Hoechst High Intensity Objects (%): 6%
  Population Mitochondria Different-Phenotype (%): 43%
  Population Mitotic Cells (%): 67%
  Population Normal (%): 93%
  Population Pyknosed Nuclei (%): 6%
  Population Tubulin-Different-Phenotype (%): 11%
  Total Cell Count: 479
[7]
  Population Apoptotic (%): 41%
  Population Fragmented Nuclei (%): 8%
  Population Healthy Nuclei (%): 68%
  Population Hoechst High Intensity Objects (%): 4%
  Population Membrane Permeable-Phenotype (%): 0%
  Population Mitochondria Different-Phenotype (%): 64%
  Population Mitotic Cells (%): 58%
  Population Normal (%): 95%
  Population Pyknosed Nuclei (%): 23%
  Population Tubulin-Different-Phenotype (%): 46%
  Total Cell Count: 468
[8]
  Population Apoptotic (%): 49%
  Population Fragmented Nuclei (%): 3%
  Population Healthy Nuclei (%): 76%
  Population Hoechst High Intensity Objects (%): 6%
  Population Membrane Permeable-Phenotype (%): 1%
  Population Mitochondria Different-Phenotype (%): 76%
  Population Mitotic Cells (%): 50%
  Population Normal (%): 93%
  Population Pyknosed Nuclei (%): 19%
  Population Tubulin-Different-Phenotype (%): 47%
  Total Cell Count: 378
[9]
  Population Apoptotic (%): 18%
  Population Fragmented Nuclei (%): 11%
  Population Healthy Nuclei (%): 80%
  Population Hoechst High Intensity Objects (%): 3%
  Population Membrane Permeable-Phenotype (%): 1%
  Population Mitochondria Different-Phenotype (%): 16%
  Population Mitotic Cells (%): 81%
  Population Normal (%): 96%
  Population Pyknosed Nuclei (%): 7%
  Population Tubulin-Different-Phenotype (%): 10%
  Total Cell Count: 1012
[10]
  Population Apoptotic (%): 30%
  Population Fragmented Nuclei (%): 14%
  Population Healthy Nuclei (%): 79%
  Population Hoechst High Intensity Objects (%): 4%
  Population Membrane Permeable-Phenotype (%): 0%
  Population Mitochondria Different-Phenotype (%): 21%
  Population Mitotic Cells (%): 69%
  Population Normal (%): 95%
  Population Pyknosed Nuclei (%): 5%
  Population Tubulin-Different-Phenotype (%): 12%
  Total Cell Count: 685
[11]
  Population Apoptotic (%): 31%
  Population Fragmented Nuclei (%): 9%
  Population Healthy Nuclei (%): 73%
  Population Hoechst High Intensity Objects (%): 3%
  Population Membrane Permeable-Phenotype (%): 0%
  Population Mitochondria Different-Phenotype (%): 47%
  Population Mitotic Cells (%): 68%
  Population Normal (%): 96%
  Population Pyknosed Nuclei (%): 16%
  Population Tubulin-Different-Phenotype (%): 19%
  Total Cell Count: 641
[12]
  Population Apoptotic (%): 55%
  Population Fragmented Nuclei (%): 8%
  Population Healthy Nuclei (%): 76%
  Population Hoechst High Intensity Objects (%): 5%
  Population Mitochondria Different-Phenotype (%): 66%
  Population Mitotic Cells (%): 44%
  Population Normal (%): 94%
  Population Pyknosed Nuclei (%): 15%
  Population Tubulin-Different-Phenotype (%): 28%
  Total Cell Count: 525

## CC(C)(C)c1ccc(CSc2cnn(C(C)(C)C)c(=O)c2Cl)cc1 [PYRIDABEN]
[1]
  Population Apoptotic (%): 51%
  Population Fragmented Nuclei (%): 7%
  Population Healthy Nuclei (%): 78%
  Population Hoechst High Intensity Objects (%): 12%
  Population Membrane Permeable-Phenotype (%): 0%
  Population Mitochondria Different-Phenotype (%): 51%
  Population Mitotic Cells (%): 48%
  Population Normal (%): 87%
  Population Pyknosed Nuclei (%): 14%
  Population Tubulin-Different-Phenotype (%): 34%
  Total Cell Count: 299
[2]
  Population Apoptotic (%): 28%
  Population Fragmented Nuclei (%): 6%
  Population Healthy Nuclei (%): 83%
  Population Hoechst High Intensity Objects (%): 8%
  Population Mitochondria Different-Phenotype (%): 63%
  Population Mitotic Cells (%): 71%
  Population Normal (%): 91%
  Population Pyknosed Nuclei (%): 10%
  Population Tubulin-Different-Phenotype (%): 30%
  Total Cell Count: 306
[3]
  Population Apoptotic (%): 56%
  Population Fragmented Nuclei (%): 6%
  Population Healthy Nuclei (%): 77%
  Population Hoechst High Intensity Objects (%): 11%
  Population Membrane Permeable-Phenotype (%): 0%
  Population Mitochondria Different-Phenotype (%): 75%
  Population Mitotic Cells (%): 44%
  Population Normal (%): 88%
  Population Pyknosed Nuclei (%): 15%
  Population Tubulin-Different-Phenotype (%): 55%
  Total Cell Count: 359
[4]
  Population Apoptotic (%): 62%
  Population Fragmented Nuclei (%): 8%
  Population Healthy Nuclei (%): 74%
  Population Hoechst High Intensity Objects (%): 17%
  Population Mitochondria Different-Phenotype (%): 81%
  Population Mitotic Cells (%): 37%
  Population Normal (%): 82%
  Population Pyknosed Nuclei (%): 16%
  Population Tubulin-Different-Phenotype (%): 38%
  Total Cell Count: 236
[5]
  Population Apoptotic (%): 33%
  Population Fragmented Nuclei (%): 7%
  Population Healthy Nuclei (%): 80%
  Population Hoechst High Intensity Objects (%): 9%
  Population Membrane Permeable-Phenotype (%): 0%
  Population Mitochondria Different-Phenotype (%): 37%
  Population Mitotic Cells (%): 66%
  Population Normal (%): 90%
  Population Pyknosed Nuclei (%): 11%
  Population Tubulin-Different-Phenotype (%): 27%
  Total Cell Count: 373
[6]
  Population Apoptotic (%): 35%
  Population Healthy Nuclei (%): 83%
  Population Hoechst High Intensity Objects (%): 8%
  Population Mitochondria Different-Phenotype (%): 43%
  Population Mitotic Cells (%): 64%
  Population Normal (%): 91%
  Population Pyknosed Nuclei (%): 8%
  Population Tubulin-Different-Phenotype (%): 22%
  Total Cell Count: 370
[7]
  Population Apoptotic (%): 44%
  Population Fragmented Nuclei (%): 7%
  Population Healthy Nuclei (%): 79%
  Population Hoechst High Intensity Objects (%): 10%
  Population Membrane Permeable-Phenotype (%): 0%
  Population Mitochondria Different-Phenotype (%): 68%
  Population Mitotic Cells (%): 55%
  Population Normal (%): 89%
  Population Pyknosed Nuclei (%): 12%
  Population Tubulin-Different-Phenotype (%): 52%
  Total Cell Count: 386
[8]
  Population Apoptotic (%): 46%
  Population Fragmented Nuclei (%): 8%
  Population Healthy Nuclei (%): 70%
  Population Hoechst High Intensity Objects (%): 23%
  Population Mitochondria Different-Phenotype (%): 65%
  Population Mitotic Cells (%): 53%
  Population Normal (%): 76%
  Population Pyknosed Nuclei (%): 21%
  Population Tubulin-Different-Phenotype (%): 25%
  Total Cell Count: 252
[9]
  Population Apoptotic (%): 19%
  Population Fragmented Nuclei (%): 11%
  Population Healthy Nuclei (%): 80%
  Population Hoechst High Intensity Objects (%): 5%
  Population Membrane Permeable-Phenotype (%): 0%
  Population Mitochondria Different-Phenotype (%): 25%
  Population Mitotic Cells (%): 80%
  Population Normal (%): 94%
  Population Pyknosed Nuclei (%): 7%
  Population Tubulin-Different-Phenotype (%): 14%
  Total Cell Count: 585
[10]
  Population Apoptotic (%): 30%
  Population Fragmented Nuclei (%): 9%
  Population Healthy Nuclei (%): 84%
  Population Hoechst High Intensity Objects (%): 4%
  Population Mitochondria Different-Phenotype (%): 21%
  Population Mitotic Cells (%): 69%
  Population Normal (%): 95%
  Population Pyknosed Nuclei (%): 6%
  Population Tubulin-Different-Phenotype (%): 13%
  Total Cell Count: 522
[11]
  Population Apoptotic (%): 48%
  Population Fragmented Nuclei (%): 8%
  Population Healthy Nuclei (%): 79%
  Population Hoechst High Intensity Objects (%): 11%
  Population Membrane Permeable-Phenotype (%): 0%
  Population Mitochondria Different-Phenotype (%): 59%
  Population Mitotic Cells (%): 51%
  Population Normal (%): 88%
  Population Pyknosed Nuclei (%): 12%
  Population Tubulin-Different-Phenotype (%): 43%
  Total Cell Count: 424
[12]
  Population Apoptotic (%): 64%
  Population Fragmented Nuclei (%): 13%
  Population Healthy Nuclei (%): 71%
  Population Hoechst High Intensity Objects (%): 14%
  Population Mitochondria Different-Phenotype (%): 48%
  Population Mitotic Cells (%): 35%
  Population Normal (%): 85%
  Population Pyknosed Nuclei (%): 14%
  Population Tubulin-Different-Phenotype (%): 28%
  Total Cell Count: 290
